Source: ChEMBL document CHEMBL4706607, “Anti-tubercular profile of new selenium-menadione conjugates against Mycobacterium tuberculosis H37Rv (ATCC 27294) strain and multidrug-resistant clinical isolates” (Eur J Med Chem, 2021)
Converted amounts (≈) assume the structure as drawn.

Legend:
[1] = tested on: Mycobacterium tuberculosis; assay: Antimycobacterial activity against Mycobacterium tuberculosis H37Rv ATCC 27294 assessed as reduction in bacterial growth by resazurin reduction microplate assay; assay type: functional
Summary of the method: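 REMA in Middlebrook 7H9 broth with 10% ADC. Compounds dissolved at 1 mg/mL in DMSO and diluted to 50 μg/mL in broth containing 5% DMSO. Ten-point two-fold dilutions gave 25.0 to 0.05 μg/mL. Growth and sterility controls on each plate. MIC was the lowest concentration preventing the blue-to-pink change.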

[2] = Cytotoxicity against African green monkey Vero cells assessed as reduction in cell viability incubated for 24 hrs by MTT assay; assay type: cell-based; conditions: chlorocebus sabaeus
Summary of the method: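 Vero cells kept in DMEM with 4.5 mg/mL glucose and 10% inactivated FBS at 37 °C, 5% CO2. Seeded at 30,000 cells/well and grown 24 h, then exposed to 5, 10, 25 and 50 μM for 24 h. Control was medium with 1% DMSO. MTT 0.5 mg/mL in HBSS for 3 h; formazan dissolved in DMSO and read at 570–690 nm. CC50 taken from survival relative to untreated cells.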

[3] = Selectivity index, ratio of CC50 for African green monkey Vero cells to MIC for Mycobacterium tuberculosis H37Rv ATCC 27294; assay type: toxicity; conditions: read-out: Selectivity Index
[4] = Selectivity index, ratio of CC50 for African green monkey Vero cells to MIC for Mycobacterium tuberculosis CDCT-16; assay type: toxicity; conditions: read-out: Selectivity Index
[5] = Selectivity index, ratio of CC50 for African green monkey Vero cells to MIC for Mycobacterium tuberculosis CDCT-27; assay type: toxicity; conditions: read-out: Selectivity Index

Row | SMILES | MIC [1] | CC50 at 24 h [2] | selectivity ratio [3] | selectivity ratio [4] | selectivity ratio [5]
1 | CC1=C(C[Se]C(=O)c2ccc(C)cc2)C(=O)c2ccccc2C1=O | > 10 µM |  |  |  | 
2 | CC1=C(C[Se]C(=O)c2ccc(Cl)cc2)C(=O)c2ccccc2C1=O | > 10 µM |  |  |  | 
3 | COc1ccc(C(=O)[Se]CC2=C(C)C(=O)c3ccccc3C2=O)cc1 | > 10 µM |  |  |  | 
4 | CCCC(C)C(=O)[Se]CC1=C(C)C(=O)c2ccccc2C1=O (centres undefined) | > 10 µM |  |  |  | 
5 | CCCCC(=O)[Se]CC1=C(C)C(=O)c2ccccc2C1=O | > 10 µM |  |  |  | 
6 | CC1=C(C[Se]C(=O)c2ccccc2C)C(=O)c2ccccc2C1=O | 8.1 µM (≈ 3.1 µg/mL) | 7.7 µM | 0.9 | 2.5 | 2.5
7 | CC1=C(C[Se]C(=O)c2ccccc2)C(=O)c2ccccc2C1=O | 2.1 µM (≈ 0.775 µg/mL) | > 50 µM | > 23.8 | > 62.5 | > 62.5
8 | CCc1ccc(C(=O)[Se]CC2=C(C)C(=O)c3ccccc3C2=O)cc1 | > 10 µM |  |  |  | 
9 | CC1=C(C[Se]C(=O)c2ccc(F)cc2)C(=O)c2ccccc2C1=O | 8 µM (≈ 3.1 µg/mL) | > 50 µM | > 6.2 | > 62.5 | > 16.1
10 | NNC(=O)c1ccncc1 [ISONIAZID] | 2.2 µM (≈ 0.302 µg/mL) | > 50 µM | > 22.7 |  | 
